pIC50: −log10 of the molar value.
Target: 5-hydroxytryptamine receptor 1B (Rattus norvegicus, UniProt P28564)
Experiment: Binding affinity to 5-HT1B receptors using rat cortex+striatum + globus pallidus,[3H]-5-OH-tryptamine, and serotonin for NSB
In short: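 Membranes from rat cortex plus striatum plus globus pallidus; [3H]-5-OH-tryptamine as radioligand at roughly its KD; serotonin defines nonspecific binding. Competition binding; IC50 taken as concentration inhibiting 50% of specific binding.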

Chain of 5-hydroxytryptamine receptor 1B (P28564 whole entry): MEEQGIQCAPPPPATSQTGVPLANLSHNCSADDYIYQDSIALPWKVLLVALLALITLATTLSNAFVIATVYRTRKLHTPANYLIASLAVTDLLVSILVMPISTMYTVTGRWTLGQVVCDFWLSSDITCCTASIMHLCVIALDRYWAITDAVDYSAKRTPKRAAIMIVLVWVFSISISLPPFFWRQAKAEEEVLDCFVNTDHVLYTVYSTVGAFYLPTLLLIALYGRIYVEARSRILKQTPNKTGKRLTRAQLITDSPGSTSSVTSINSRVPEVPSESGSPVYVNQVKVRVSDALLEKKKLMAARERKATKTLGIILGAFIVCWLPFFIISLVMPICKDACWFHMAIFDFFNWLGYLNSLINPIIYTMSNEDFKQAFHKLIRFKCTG

Row | Compound | pIC50
1 | CCCN1CCCC12COc1cccc(OCCCCN3C(=O)CC4(CCCC4)CC3=O)c1C2 (centres undefined) | 5.57
2 | COc1cccc2c1CC1(CCCN1C(C)=O)CO2 (centres undefined) | 3.61
3 | CCCN1CCCC12COc1cccc(O)c1C2 (centres undefined) | < 4.00

Target: not listed separately
Experiment: Displacement of [3H]raclopride from Dopamine receptor […] of calf striatum
Set-up: species or system Bos taurus
In short: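 Calf striatum; [3H]raclopride at about its KD; haloperidol for nonspecific binding. Competition assay reporting IC50 (50% inhibition of specific binding).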

Row | Compound | pIC50
4 | CCCN1CCCC12COc1cccc(O)c1C2 (centres undefined) | < 3.00

Target: D(2) dopamine receptor (Bos taurus, UniProt P20288)
Sequence (P20288 whole entry): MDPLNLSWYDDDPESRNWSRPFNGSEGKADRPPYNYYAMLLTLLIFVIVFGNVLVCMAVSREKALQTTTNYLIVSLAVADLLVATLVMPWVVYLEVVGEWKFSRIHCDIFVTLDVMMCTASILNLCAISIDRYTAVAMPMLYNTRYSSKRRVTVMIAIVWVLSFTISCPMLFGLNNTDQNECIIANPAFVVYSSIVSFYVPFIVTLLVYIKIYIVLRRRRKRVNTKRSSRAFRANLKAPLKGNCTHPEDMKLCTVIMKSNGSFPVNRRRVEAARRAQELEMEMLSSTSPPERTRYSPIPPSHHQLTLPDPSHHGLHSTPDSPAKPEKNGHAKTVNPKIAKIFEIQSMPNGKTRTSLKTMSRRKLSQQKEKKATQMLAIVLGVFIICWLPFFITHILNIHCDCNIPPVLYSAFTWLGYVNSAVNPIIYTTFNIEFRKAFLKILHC
Experiment: Displacement of [3H]SDZ-205-501 from Dopamine receptor D2 in calf caudate nucleus.
In short: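 Calf caudate nucleus; [3H]SDZ205-501 near its KD; butaclamol for nonspecific binding. Competition binding; IC50 for 50% inhibition of specific binding.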

Row | Compound | pIC50
5 | CCCN1CCCC12COc1cccc(O)c1C2 (centres undefined) | 4.15

Target: not listed separately
Experiment: Binding affinity to 5-hydroxytryptamine 2 receptor using calf frontal cortex, [3H]- ketanserin, and spiperone for NSB
Set-up: species or system Bos taurus
In short: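 Calf frontal cortex; [3H]ketanserin near its KD; nonspecific binding with spiperone. Competition binding; IC50 = concentration inhibiting 50% of specific binding.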

Row | Compound | pIC50
6 | CCCN1CCCC12COc1cccc(OCCCCN3C(=O)CC4(CCCC4)CC3=O)c1C2 (centres undefined) | 4.17
7 | COc1cccc2c1CC1(CCCN1C(C)=O)CO2 (centres undefined) | < 4.00
8 | CCCN1CCCC12COc1cccc(O)c1C2 (centres undefined) | 3.44

Target: T1, 5-hydroxytryptamine receptor 1A (Rattus norvegicus, UniProt P19327)
T1 sequence (P19327 whole entry): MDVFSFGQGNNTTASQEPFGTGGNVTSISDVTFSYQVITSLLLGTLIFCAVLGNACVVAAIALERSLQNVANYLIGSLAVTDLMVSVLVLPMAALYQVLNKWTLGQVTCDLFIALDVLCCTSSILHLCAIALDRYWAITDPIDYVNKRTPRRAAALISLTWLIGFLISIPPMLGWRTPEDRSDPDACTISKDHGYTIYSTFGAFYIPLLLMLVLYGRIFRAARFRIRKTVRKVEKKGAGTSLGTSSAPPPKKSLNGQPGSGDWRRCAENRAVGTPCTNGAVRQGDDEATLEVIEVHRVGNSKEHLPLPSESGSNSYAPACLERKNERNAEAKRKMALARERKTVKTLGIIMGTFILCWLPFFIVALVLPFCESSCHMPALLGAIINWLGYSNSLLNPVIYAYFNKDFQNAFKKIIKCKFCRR
Experiment: Binding affinity to 5-hydroxytryptamine 1A receptor in rat hippocampus membranes,3H-8-OH-DPAT and buspirone for nonspecific binding (NSB)
Format: cell membranes

Row | Compound | pIC50
9 | CCCN1CCCC12COc1cccc(OCCCCN3C(=O)CC4(CCCC4)CC3=O)c1C2 (centres undefined) | 7.00
10 | COc1cccc2c1CC1(CCCN1C(C)=O)CO2 (centres undefined) | 4.09

Target: T1, 5-hydroxytryptamine receptor 1A
Experiment: Compound was evaluated for binding affinity on 5-hydroxytryptamine 1A receptor in rat hippocampus membranes,3H-8-OH-DPAT and buspirone for nonspecific binding
Format: cell membranes
In short: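 Rat hippocampal membranes in competition binding against [³H]-8-OH-DPAT, with the radioligand at roughly its KD. […] IC50 was taken as the concentration inhibiting 50% of specific binding.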

Row | Compound | pIC50
11 | CCCN1CCCC12COc1cccc(O)c1C2 (centres undefined) | 7.41

Target: T2, Serotonin 3 receptor (5HT3) (Mus musculus, UniProt Q9JHJ5+P23979)
T2 sequence (Q9JHJ5 whole entry): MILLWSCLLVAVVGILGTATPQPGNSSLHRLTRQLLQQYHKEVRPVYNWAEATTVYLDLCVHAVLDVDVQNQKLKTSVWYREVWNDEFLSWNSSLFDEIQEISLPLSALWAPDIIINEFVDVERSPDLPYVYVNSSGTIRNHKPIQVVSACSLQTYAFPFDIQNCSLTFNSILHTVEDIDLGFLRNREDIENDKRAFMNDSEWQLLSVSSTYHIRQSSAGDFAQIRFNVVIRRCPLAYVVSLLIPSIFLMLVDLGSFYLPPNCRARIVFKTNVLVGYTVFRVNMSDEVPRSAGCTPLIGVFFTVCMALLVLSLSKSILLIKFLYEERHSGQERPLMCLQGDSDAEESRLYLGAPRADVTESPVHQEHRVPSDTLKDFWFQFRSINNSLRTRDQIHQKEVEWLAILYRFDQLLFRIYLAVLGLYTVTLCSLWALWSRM
T2 sequence (P23979 whole entry): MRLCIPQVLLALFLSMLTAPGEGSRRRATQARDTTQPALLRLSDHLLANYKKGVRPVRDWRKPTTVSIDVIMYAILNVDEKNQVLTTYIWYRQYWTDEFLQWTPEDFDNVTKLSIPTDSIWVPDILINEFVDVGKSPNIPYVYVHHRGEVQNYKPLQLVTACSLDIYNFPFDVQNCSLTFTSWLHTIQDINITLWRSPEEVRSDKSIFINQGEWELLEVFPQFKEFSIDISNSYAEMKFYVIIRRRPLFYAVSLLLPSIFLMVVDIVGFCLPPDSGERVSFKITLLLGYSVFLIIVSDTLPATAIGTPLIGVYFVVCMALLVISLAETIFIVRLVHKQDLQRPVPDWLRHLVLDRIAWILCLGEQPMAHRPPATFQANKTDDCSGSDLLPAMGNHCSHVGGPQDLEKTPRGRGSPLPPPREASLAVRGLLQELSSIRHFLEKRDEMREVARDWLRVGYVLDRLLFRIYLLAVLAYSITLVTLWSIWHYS
Experiment: Displacement of [3H]-BRC 36694 from 5-hydroxytryptamine 3 receptor in NG108-15 cells
Format: cell-based
In short: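 NG108-15 cells; [3H]-BRC 36694 at approximately its KD; ICS 205930 for nonspecific binding. Competition binding expressed as IC50 against specific binding.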

Row | Compound | IC50 [µM] | pIC50
12 | CCCN1CCCC12COc1cccc(OCCCCN3C(=O)CC4(CCCC4)CC3=O)c1C2 (centres undefined) | 3.97 | –
13 | COc1cccc2c1CC1(CCCN1C(C)=O)CO2 (centres undefined) | – | < 4.00
14 | CCCN1CCCC12COc1cccc(O)c1C2 (centres undefined) | 7.93 | –
